No end group written: not given here. *: point of attachment. Octanoyl = CCCCCCCC(=O)*
Experiments:
[1] = human plasma; cited from earlier work
[2] = cited from earlier work
[3] = Ghrl-stability evaluation; assay type: physicochemical; details: Ghrl 1 mg/mL, physiological pH, 4–60°C, up to 48 hours, HPLC/UV
Outline: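 Ghrelin at 1 mg/mL was held at 4, 25, 37 and 60°C in water, PBS pH 7.4, HBSS pH 7.4 and pharmacopoeial buffers from pH 2 to 10.4 (PBS, acetate, phosphate, boric acid, borate). Samples were drawn at 0.5–6, 24 and 48 h. Remaining peptide was quantified by reversed-phase HPLC/UV on an ODS column at 37°C, using water/acetonitrile mobile phases with 0.1% TFA.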

[4] = Isothermal titration calorimetry of Ghrl with AL-free; assay type: binding; details: ITC, AL-free 10 mg/mL injected into Ghrl 1 mg/mL, PBS pH 7.4, 26°C, mean of n=2
Outline: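 Empty anionic liposomes (10 mg/mL in PBS pH 7.4) were injected stepwise into ghrelin (1 mg/mL in PBS) in the measuring cell. Each injection lasted 14.5 s, with 600 s spacing until steady state. Solutions were degassed beforehand, water served as reference and stirring was 300 rpm. A PBS-only blank was titrated. Heats were fitted to a cumulative model for K, ΔG, ΔH and TΔS. The titration was done twice and averaged.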

Substance: ghrelin (GSS(Octanoyl)FLSPEHQRVQQRKESKKPPAKLQPR; UniProt Q9UBU3 24-51, looked up) [Ghrl]
- plasmatic half-life t½ [1]: 9 to 13 min
- isoelectric point [2]: 11.5
- Stability of Ghrl on prolonged heating [3]: without any degradation
- Binding coefficient K [4]: 0.875 mM⁻¹

— publication PMC5713684 (International Journal of Nanomedicine, 2017)
